# From PubChem
# GalR3 antag: GalR3 antagonists in HEK293 cells, primary screen, cell-based, fluorescence readout | inhibition, % at 3 µM | Galanin receptor type 3 (Homo sapiens), O60755 | HEK293 GalR3-CNG cAMP membrane potential fluorescence; galR3 body fused to GalR1 C-terminus | AID 651719, 2012 | actives 0.44% (n = 360,000);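 active = inhibition above the screen-wide average plus 3 SD, cut at about 13% in these data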;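 also: forskolin and galanin both at EC90 stimulate the cells; cAMP rise reported by CNG channel membrane potential dye signal; 0% = forskolin plus galanin with DMSO and 100% = forskolin alone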
# Target sequence (O60755 1-299 limits assumed): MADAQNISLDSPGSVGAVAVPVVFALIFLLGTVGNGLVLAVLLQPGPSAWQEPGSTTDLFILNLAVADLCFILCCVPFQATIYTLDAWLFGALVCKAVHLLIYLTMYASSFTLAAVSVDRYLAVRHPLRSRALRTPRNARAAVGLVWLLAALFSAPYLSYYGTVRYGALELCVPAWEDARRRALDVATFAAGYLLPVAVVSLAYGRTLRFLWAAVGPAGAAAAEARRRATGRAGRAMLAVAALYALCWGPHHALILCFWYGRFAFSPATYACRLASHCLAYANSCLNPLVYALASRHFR
# OX1R antag-1: OX1R (HCRTR1) antagonists, primary screen, fluorescence, CHO/OX1R cells, Fluo-8 calcium, orexin A | Orexin/Hypocretin receptor type 1 (Homo sapiens), O43613 | Fluo-8 calcium fluorescence | inhibition, % at 5 µM | actives 0.43% (n = 330,000) | AID 434989, 2010;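 active = inhibition above its plate's threshold, mean inhibition of all tested compounds on the plate plus 3 SD, cut at about 37% in these data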;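 also: 0% = orexin A challenge wells and 100% = SB-334867-A antagonist wells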
# CHO parental Ca: ATP-evoked calcium signal inhibitors, parental CHO, primary screen, counter-screen for OX1R antagonist project, cell-based, fluorescence, Fluo-8 calcium dye; inhibition, % at 5.6 µM; parental CHO-K1, ATP-induced calcium, Fluo-8 fluorescence; actives 0.63% (n = 330,000);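 active = inhibition above that plate's mean sample inhibition plus 3 SD, cut at about 26% in these data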;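 also: 0% = ATP-challenged DMSO wells and 100% = DMSO wells without ATP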
#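 Test system: untransfected parental CHO cell line; also added: ATP stimulus; dosing: 5.6 µM, single dose; signal: calcium-sensitive Fluo-8 fluorescence; measure: percent inhibition of ATP-evoked calcium rise, normalized to controls; benchmarks: low control ATP plus DMSO, high control DMSO only; replication: one well per compound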
# GPR7 antag: GPR7 receptor antagonists, primary screen, cell-based, fluorescence, single concentration; GPR7-expressing cells, fluorescence antagonist assay; inhibition, % at 4.4 µM; actives 1.1% (n = 290,000); AID 1861, 2009; in the data active = inhibition above about 16%, passing the limit was not always enough;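 also: cells stimulated with the agonist NPW; 0% = agonist with vehicle and 100% = vehicle without agonist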
# Target sequence (P48145 whole entry, looked up): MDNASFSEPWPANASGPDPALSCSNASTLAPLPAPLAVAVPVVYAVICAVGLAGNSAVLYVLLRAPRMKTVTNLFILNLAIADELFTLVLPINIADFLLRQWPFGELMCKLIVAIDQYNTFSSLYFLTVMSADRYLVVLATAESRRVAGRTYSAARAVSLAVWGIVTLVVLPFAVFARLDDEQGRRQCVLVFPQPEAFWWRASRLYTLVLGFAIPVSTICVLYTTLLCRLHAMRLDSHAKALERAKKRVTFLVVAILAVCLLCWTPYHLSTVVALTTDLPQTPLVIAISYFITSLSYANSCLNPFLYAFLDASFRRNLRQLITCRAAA
# OX1R antag-2: antagonists of human orexin 1 receptor (OX1R) | OX1R-expressing cells, FRET antagonist read-out | inhibition, % at 6.6 µM | actives 1.8% (n = 330,000); in the data active = inhibition mostly above about 38%, no sharp cut-off; inactive = mostly below about 40%;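 also: 0% = agonist challenge alone and 100% = reference antagonist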
# GalR3 conf: GalR3 antagonist hit confirmation, cell-based, fluorescence, triplicate; shares compounds with GalR3 antag; HEK293 GalR3 CNG cAMP biosensor, membrane potential fluorescence; galR3 fused to GalR1 carboxy tail; challenged with forskolin and galanin at EC90; inhibition, % at 3 µM; actives 59% (n = 1,600); AID 652245, 2013;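 active = inhibition above the primary screen's cutoff, the mean inhibition of all screened compounds plus 3 SD, cut at about 13% in these data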;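 also: 0% = forskolin plus galanin and 100% = forskolin alone with DMSO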
# CNG parental: nonspecific cAMP agonists in parental HEK-CNG cells, counter-screen for GalR3 antagonist project, cell-based, fluorescence, high throughput | shares compounds with GalR3 antag | HEK293-CNG parental cells, cAMP membrane potential fluorescence; normalised: DMSO wells 0%, forskolin wells 100% | activation, % at 3 µM | actives 10% (n = 1,600) | AID 652268, 2013; in the data active = activation above about 1.3%
# * = called active by the depositor; · = no result shown; ! = not confirmed by another sample. In the library only some 3.1% were active in any assay of this set; here they are far more common.
SMILES,GalR3 antag,OX1R antag-1,CHO parental Ca,GPR7 antag,OX1R antag-2,GalR3 conf,CNG parental
COc1ccccc1CNC(=O)c1cnn2c(C(F)F)cc(C)nc12,23*,-21,-12,-11,34,35*,0
CCCOC(=O)C[N+](C)(C)CCOC1CC2CCC1(C)C2(C)C (stereo not drawn),0,-11,-9,7,19,·,·
CCOC(=O)c1sc(N2C(=O)C(O)=C(C(=O)c3ccc(C)o3)C2c2ccc(OC)c(OC)c2)nc1C (stereo not drawn),34*,-31,-24,-31,5,15*,0
COc1cc(Cn2c(-c3ccc(O)c(OC)c3)nc3ccccc32)ccc1O,23*,-11,-11,-11,17,17*,0
CC1CCCCN1C(=O)COC(=O)C1CCN(S(=O)(=O)c2ccc(Cl)c(C(F)(F)F)c2)CC1 (stereo not drawn),-2,-32,-17,·,5,·,·
CCOC(=O)c1c(NC(C)=O)sc2c(OCC(O)CNC(C)(C)C)c(Br)ccc12 (stereo not drawn),-5,-22,-16,0,13,·,·
COc1ccc(N2C(=O)c3cccc4cccc(c34)C2=O)cc1,-11,-11,-5,-8,13,·,·
CC(C)Nc1nc(Cl)nc(N(C#N)CN2C(=O)c3ccccc3C2=O)n1,16*,5,-14,-10,42,1,1
Cc1ccc(Oc2ccc(OCC(=O)Nc3ccncc3)cc2)cc1,105*,50*,58*,·,14,109*,-1
Cc1sc2ncnc(NCC3COc4ccccc4O3)c2c1C (stereo not drawn),100*,29,62*,15,45,105*,0
Cc1ccc(S(=O)(=O)N2CCN(C)CC2)cc1-c1nnc2c3ccccc3c(C)nn12,40*,-56,-24,-15,24,49*,1
Cc1nnc(Sc2cc(NCCCO)c([N+](=O)[O-])c3nonc23)s1,21*,·,·,16,·,5,0
COc1ccc(NC(=O)CSc2nnnn2C)cc1,-6,-14,-9,-11,-3,·,·
Cc1ccc(-c2sc(C(=O)NN)c(C)c2C#N)cc1,27*,-17,-11,-18,7,25*,0
O=C1c2ccccc2C2Cc3nnccc3CN12 (stereo not drawn),3,·,·,·,·,·,·
CC(C)(C)C1=C(C#N)C(c2cc3c(cc2Br)OCO3)C(C#N)=C(N)O1 (stereo not drawn),·,-15,4,·,18,-3,0
COC(=O)C(NC(=O)c1ccc(F)cc1)(Nc1ncc(S(=O)(=O)c2ccc([N+](=O)[O-])cc2)s1)C(F)(F)F (stereo not drawn),-6,6,-5,0,30,·,·
S=C1SC2(CCCCCC2)NC2=C1CCCCC2,-6,·,·,·,·,·,·
COc1ccc(/C=N/NC(=O)CN(CCc2ccccc2)S(=O)(=O)c2ccc(NC(C)=O)cc2)cc1OC,17*,-13,-21,-14,16,29*,0
Cc1cccc(-n2ncc3c2CCCC3NC(=O)C2(C(N)=O)CC2)c1C (stereo not drawn),114*,12,21,1,10,106*,-1
O=C(c1cc(COc2c(F)cccc2F)on1)N1CCN(C2CCCCC2)C(=O)C1,-2,-16,1,-2,10,·,·
COc1ccc(-c2cnc3c(NC=O)cc(-c4ccccc4)cn23)cc1OC,44*,·,·,·,·,15*,1
C[C@H](CO)N1C[C@H](C)[C@@H](CN(C)S(=O)(=O)c2cn(C)cn2)Oc2cc(Br)ccc2S1(=O)=O,-6,·,·,·,·,·,·
CCOc1cccc(/C=C(/C#N)c2nc3ccccc3[nH]2)c1OCC(=O)O,-12,-27,-2,-7,5,·,·
CC1CCN(C(=O)/C(=C\c2cccs2)NC(=O)c2ccccc2)CC1,19*,-18,-13,-15,25,8,0
SMILES,GalR3 antag,OX1R antag-1,CHO parental Ca,GPR7 antag,OX1R antag-2,GalR3 conf,CNG parental
Cc1c(Br)cccc1NC(=O)C1(C)CCN1CCc1ccccc1 (stereo not drawn),-4,·,·,·,·,·,·
CC(C(=O)N1CCc2ccccc2C1)N1C(=O)c2ccccc2C1=O (stereo not drawn),-5,-17,-9,-6,9,·,·
COc1ccc(C(=O)NC2CCCc3c2cnn3-c2ccccc2F)cc1OC (stereo not drawn),68*,-15,12,3,7,42*,0
COc1ccc(/C=C/C(=O)O)cc1S(=O)(=O)N1CCc2ccccc2C1,·,-10,-10,-7,12,5,0
O=C(CSc1ncccc1-c1nc2ccccc2[nH]1)NCc1ccco1,-4,-9,-10,-4,11,·,·
CCOC(=O)N1CCN(CC(O)COC2CC(C)CCC2C(C)C)CC1 (stereo not drawn),-3,-28,-13,6,4,·,·
CCOc1ccccc1NC(=O)c1ccc(NC(=O)c2ccco2)cc1,·,-12,-22,-15,41,6,-1
COc1ccc(CN2C(=O)CSCC2(C)C(=O)NCc2ccccc2)cc1OC (stereo not drawn),-3,·,·,·,·,·,·
C[C@@H]1CN([C@H](C)CO)C(=O)CCCn2nncc2CO[C@H]1CN(C)Cc1cccc(O)c1,-7,·,·,·,·,·,·
CN1C(=S)N(c2cccnc2)C(=O)/C1=C\c1ccc(N(C)C)cc1,-9,·,·,8,·,·,·
COCCN1CCN(C(=O)c2ccc3nc(Cc4ccc(OC)c(OC)c4)oc3c2)CC1,88*,-4,8,-5,6,48*,0
COc1cc(/C=N/n2cnnc2)ccc1OCc1ccc(C)cc1,59*,2,-9,-5,9,44*,0
CC(C)Cn1c(N)c(C(=O)COC(=O)/C=C/c2ccccc2)c(=O)n(C)c1=O,16*,47,78*,·,46,86*,0
Cc1nn(CCc2n[nH]c(=S)n2-c2cccc(Cl)c2)c(C)c1[N+](=O)[O-],-5,-26,-9,-5,6,·,·
N#CCC(=O)N/N=C/c1cc([N+](=O)[O-])ccc1N1CCCC1,-2,-6,10,18,21,·,·
COc1ccc(C2CC(c3cccs3)=NN2C(=O)CCCC(=O)O)cc1OC (stereo not drawn),-6,·,·,·,·,·,·
Cc1onc(-c2ccccc2Cl)c1C(=O)NNC(=O)c1cccc(F)c1,13*,-9,-19,-4,15,15*,0
